Measured values of several laboratories.
Each line is one published result; the experiments were not run side by side.
Target: Casein kinase I isoform epsilon (CSNK1E, Homo sapiens, UniProt P49674)

CC(=O)C1=C(C)N(c2cccc(C(F)(F)F)c2)C(=O)N[C@@H]1c1ccc(C#N)nc1
remaining binding (cell-free assay; competition with immobilised ligand; 1 µM): 100%

COc1ncc2cc3ccccc3nc2c1C#N
remaining binding (cell-free assay; competition with immobilised ligand; 5 µM): 86%

CN(C)c1nccc(-c2cnc3ncccn23)n1
remaining binding (binding; 1 µM): 65%

FC(F)(F)Oc1cccc(-c2cnc3ccc(-c4ccncc4)nn23)c1
remaining binding (cell-free assay; competition with immobilised ligand; 5 µM): 12%

CCN1CCN(Cc2ccc(C(=O)Nc3ccc(C)c(Oc4ccc5c(c4)CC(=O)N5)c3)cc2C(F)(F)F)CC1
remaining binding (binding; competition with immobilised ligand; 1 µM): 100%

CC(=O)N1CCC(c2ccc(C(=O)NC3=NCCN3)cc2C(F)(F)F)CC1
remaining binding (cell-free assay; competition with immobilised ligand; 1 µM): 100%

F[C@@H]1CCN(c2nccc(-c3cnn4ncccc34)n2)C1
remaining binding (binding; 1 µM): 85%

Cc1nc(N2CC[C@@H](O)C2)ncc1-c1cc(C(F)(F)F)cc2[nH]ncc12
remaining binding (binding; competition with immobilised ligand; 1 µM): 79%

O=C(NCC1CCOCC1)c1n[nH]cc1NC(=O)c1c(F)cccc1F
remaining binding (binding; competition with immobilised ligand; 1 µM): 81%

CNC(=O)[C@@H]1CC[C@@H](n2c(-c3ccc4cnccc4c3)nc3ccc(C(=O)NCc4cccc(C(N)=O)c4)cc32)C1
remaining binding (binding; competition with immobilised ligand; 1 µM): 100%

C[C@H]1CCN(c2nccc(-c3cnn4ncccc34)n2)C1
remaining binding (binding; 1 µM): 49%

C[C@@H]1CN(c2cc(-c3n[nH]c4ccc(OC5(C)CC5)cc34)ncn2)C[C@H](C)O1
remaining binding (cell-free assay; competition with immobilised ligand; 0.1 µM): 100%

N[C@H]1CCN(c2nccc(-c3cnn4ncccc34)n2)C1
remaining binding (binding; 1 µM): 47%

O=C(NCc1ncc(C(F)(F)F)cc1Cl)c1ccc2c(c1)C1(CCS(=O)(=O)CC1)[C@H](C1CC1)N2S(=O)(=O)c1ccc(F)cc1
remaining binding (cell-free assay; competition with immobilised ligand; 1 µM): 100%

CN(c1nccc(-c2cnn3ncccc23)n1)C1CC1
remaining binding (binding; 1 µM): 100%

O=C(c1ccc(Nc2ncc(Cl)c(-c3cc4ccccc4s3)n2)cc1)N1CCC(N2CCCC2)CC1
remaining binding (binding; competition with immobilised ligand; 1 µM): 100%

Cc1cc(NC(=O)c2cccc(S(F)(F)(F)(F)F)c2)cc(-n2ccn3nc(-c4cccnc4)cc23)c1
remaining binding (cell-free assay; competition with immobilised ligand; 1 µM): 75.7%

Cc1cnn2ncc(-c3ccnc(N(C)C)n3)c2c1
remaining binding (binding; 1 µM): 60%

O=C(c1ccc(Nc2nccc(-c3cc4ccccc4s3)n2)cc1)N1CCC(N2CCCC2)CC1
remaining binding (binding; competition with immobilised ligand; 1 µM): 100%

CC1CCCN1c1nccc(-c2cnn3ncccc23)n1 (stereo not shown)
remaining binding (binding; 1 µM): 100%

Cc1cc(C)c(-n2ccn3nc(-c4cccnc4)cc23)cc1NC(=O)c1cc(C#N)cc(S(F)(F)(F)(F)F)c1
remaining binding (cell-free assay; competition with immobilised ligand; 0.1 µM): 98.7%

O=C(c1ccc(Nc2ncc(Cl)c(-c3ccc(Cl)s3)n2)cc1)N1CCC(N2CCCC2)CC1
remaining binding (binding; competition with immobilised ligand; 1 µM): 100%
